Assay results published in PMC7610535 (Nature chemical biology, 2020).

What was measured:
[1] = tested on: IMR5 cells; experiment: BrdU/PI flow cytometry, cell cycle distribution of IMR5 cells; assay type: cell-based, human; conditions: IMR5 cells without ectopic AURORA-A, 1 µM, 18 hours
How it was run: (§1)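 Cells were pulsed with 10 µM BrdU for 1 h, washed in ice-cold PBS and fixed overnight in 80% ethanol at −20 °C. After a 1% BSA/PBS-T wash, they were stained 30 min at 37 °C with RNase A (24 µg/ml) and propidium iodide (54 µM), then analysed by flow cytometry. For IMR5, the EtOH-treated cells of the doxycycline-inducible line served as the non-overexpressing cells.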

[2] = target: T1, AURORA-A (Homo sapiens, UniProt O14965); experiment: Immunoblot of AURORA-A in compound-treated MV4-11 cells; assay type: cell-based
T1 sequence (O14965 1-403): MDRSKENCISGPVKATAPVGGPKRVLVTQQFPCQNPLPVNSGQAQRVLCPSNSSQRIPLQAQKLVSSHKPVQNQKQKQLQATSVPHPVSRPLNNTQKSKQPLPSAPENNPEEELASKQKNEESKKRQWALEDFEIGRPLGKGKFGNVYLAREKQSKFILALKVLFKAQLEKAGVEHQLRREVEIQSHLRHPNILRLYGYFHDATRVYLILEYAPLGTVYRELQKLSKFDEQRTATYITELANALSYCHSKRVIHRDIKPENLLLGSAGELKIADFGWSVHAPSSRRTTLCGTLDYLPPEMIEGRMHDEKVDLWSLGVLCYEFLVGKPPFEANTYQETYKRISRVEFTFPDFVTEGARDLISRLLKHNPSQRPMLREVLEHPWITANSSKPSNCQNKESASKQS

[3] = target: T1, AURORA-A; experiment: AURORA-A-NanoLuc target engagement assay; assay type: binding; conditions: AURORA-A vs AURORA-B, depending on experimental conditions (BRET, Kinobeads)
[4] = tested on: MV4-11 cells; experiment: BrdU/PI flow cytometry, cell cycle distribution of MV4-11 cells; assay type: cell-based, human; conditions: 1 µM, 12 hours
How it was run: as §1

[5] = target: AK2 (Homo sapiens, UniProt P54819); experiment: Kinobead selectivity profiling: AK2; assay type: binding

SMILES: COc1cc(Nc2ncc3c(n2)-c2ccc(Cl)cc2C(c2c(F)cccc2OC)=NC3)ccc1C(=O)O [Alisertib, alisertib, reference compound]
- cell cycle distribution [1]: led to G2/M arrest
- reduction of steady-state AURORA-A levels (in words) [2]: did not decrease AURORA-A levels, but instead substantially increased it
- difference of affinities for AURORA-A and AURORA-B [3]: 3- to 50 fold
- cell cycle distribution [4]: almost all cells arrested in G2/M
- Kd [5]: 215 nM
